One data set in a line: Solubility versus pH. In kind it is physicochemical. The following applies: dependence on pH.
A further data set can be described thus: Esomeprazole. It is filed as in vivo, human. To be noted: for AUC(0-inf) / Cmax: human, plasma, oral, Geometric LS mean, ANOVA. The essentials:
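Healthy adults (18–60 y, BMI 18–30 kg/m2) in an open-label randomized two-period crossover with a 10-day washout. Single 600 mg oral dose (3 × 200 mg capsules) alone or with esomeprazole 40 mg, fasted at least 8–10 h plus 4 h post-dose. Plasma was assayed by LC-MS/MS (30–3750 ng/mL). ANOVA on ln Cmax/AUC∞ gave 90% CIs of geometric LS mean ratios.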

The target in a further data set is CYP3A4 (Homo sapiens, UniProt P08684). As to the kind of experiment: In vitro mechanism-based inactivation of CYP3A4. It is filed as biochemical.
Data set [1] concerns the target cytochrome P450 (CYP) 3A4 (Homo sapiens, UniProt P08684). As to the kind of experiment: In vitro metabolism: enzyme responsible. To be noted: in vitro studies. In kind it is in vitro ADME.
The next data set deals with T1, OAT1 (Homo sapiens, UniProt Q4U2R8).
T1 sequence (Q4U2R8 1-563): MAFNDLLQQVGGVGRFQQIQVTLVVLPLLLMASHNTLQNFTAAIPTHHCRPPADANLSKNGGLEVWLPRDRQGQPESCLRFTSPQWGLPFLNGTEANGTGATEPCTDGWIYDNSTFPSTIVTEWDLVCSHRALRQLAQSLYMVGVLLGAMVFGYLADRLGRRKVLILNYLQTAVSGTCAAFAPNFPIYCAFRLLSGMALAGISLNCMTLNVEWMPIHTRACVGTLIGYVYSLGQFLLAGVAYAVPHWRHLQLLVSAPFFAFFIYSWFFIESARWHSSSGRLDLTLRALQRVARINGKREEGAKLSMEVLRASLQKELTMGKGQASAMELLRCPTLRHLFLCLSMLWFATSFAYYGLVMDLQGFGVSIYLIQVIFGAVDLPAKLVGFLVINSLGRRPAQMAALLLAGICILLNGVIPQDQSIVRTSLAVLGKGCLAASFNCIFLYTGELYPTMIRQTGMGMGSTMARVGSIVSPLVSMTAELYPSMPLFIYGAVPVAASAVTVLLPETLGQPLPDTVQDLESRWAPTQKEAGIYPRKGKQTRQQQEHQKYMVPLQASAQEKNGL
Put plainly: In vitro OAT1 substrate assessment. It is filed as in vitro ADME. The following applies: in vitro data.

The next data set can be described thus: Itraconazole. It is filed as in vivo, human. Summed up: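 Healthy adults (18–60 y) in a two-treatment crossover with a 10-day washout. Single 600 mg oral dose given alone or with itraconazole 200 mg oral solution, with overnight fast (at least 8–10 h) and 4 h post-dose fast. Sampling extended to 312 h. Plasma was quantified by validated LC-MS/MS. ANOVA of log-transformed Cmax and AUC∞ gave two-sided 90% CIs of geometric LS mean ratios.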

A further data set has as its target T2, UGT1A4 (Homo sapiens, UniProt P22310).
T2 sequence (P22310 29-534): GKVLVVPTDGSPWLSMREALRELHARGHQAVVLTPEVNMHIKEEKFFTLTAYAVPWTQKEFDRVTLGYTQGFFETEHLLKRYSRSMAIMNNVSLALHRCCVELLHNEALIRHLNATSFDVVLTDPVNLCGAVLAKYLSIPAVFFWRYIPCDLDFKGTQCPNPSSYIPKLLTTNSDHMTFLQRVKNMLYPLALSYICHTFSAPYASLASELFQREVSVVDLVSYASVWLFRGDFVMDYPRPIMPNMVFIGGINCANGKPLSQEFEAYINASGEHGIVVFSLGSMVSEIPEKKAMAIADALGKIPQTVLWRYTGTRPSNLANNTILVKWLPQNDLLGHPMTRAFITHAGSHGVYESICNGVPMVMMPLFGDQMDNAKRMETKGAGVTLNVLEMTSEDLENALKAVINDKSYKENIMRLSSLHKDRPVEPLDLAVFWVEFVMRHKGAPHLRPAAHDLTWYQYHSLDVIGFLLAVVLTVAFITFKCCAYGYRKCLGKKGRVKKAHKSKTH
As to the kind of experiment: UGT substrate / metabolite formation. It is filed as in vitro ADME. The following applies: generates ZAAD-1006a.

The next data set in a line: Rifampin. In kind it is in vivo, human. The essentials:
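Crossover in healthy adults (18–60 y, BMI 18–30 kg/m2) with a 10-day washout. Single oral 600 mg dose given alone or with rifampin 600 mg (2 × 300 mg capsules), taken with 240 mL water after at least 8–10 h fasting and 4 h further fasting. Plasma was measured by LC-MS/MS (30–3750 ng/mL). ANOVA (treatment, period, sequence, subject within sequence) on log Cmax/AUC∞ gave 90% CIs.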

Data set [2] can be described thus: Four phase I DDI studies overall. It is filed as in vivo, human. Summed up:
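Across four crossover studies, healthy subjects received a single 600 mg oral dose fasted. Tmax came from plasma LC-MS/MS profiles, with BLQ values set to zero or missing by position. Safety covered adverse events, physical examination, vital signs, 12-lead ECG and laboratory tests. The investigator graded severity and causality. Analysis was descriptive over all subjects dosed at least once.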

The nature of a further data set: Probenecid. In kind it is in vivo, human. The essentials: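 Two-treatment crossover in healthy subjects (18–60 y, BMI 18–32 kg/m2) with a 17-day washout. A 600 mg oral capsule dose was given alone or with probenecid 500 mg tablet, after fasting at least 8–10 h and for 4 h post-dose. Plasma was collected through 312 h and measured by LC-MS/MS. Ratios came from ANOVA of ln-transformed Cmax and AUC∞ with 90% CIs.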

For data set [3] the following is noted: co-administration with probenecid, healthy subjects ref 12; cited from earlier work.
Where [4] appears, read: co-administered with esomeprazole vs alone.
The mark [5] stands for this setting: pexidartinib + esomeprazole vs pexidartinib alone.
Where [6] appears, read: co-administered with itraconazole vs alone.
Setting [7] is: pexidartinib + itraconazole vs pexidartinib alone.
[8] abbreviates: co-administered with rifampin vs alone.
Where [9] appears, read: pexidartinib + rifampin vs pexidartinib alone.
Setting [10] is: pexidartinib + probenecid vs pexidartinib alone.

Consider two compounds from PMC9652259 (Clinical Pharmacokinetics, 2022).

Structures are written as SMILES.

The term AUC(0-inf) denotes the area under the concentration-time curve extrapolated to infinity. The Cmax is the highest concentration seen after dosing. Broadly, the kinact is the rate constant of inactivation at saturating inhibitor. One may read the Tmax as the time at which the peak concentration occurs.

Sequence of CYP3A4 (P08684 whole entry): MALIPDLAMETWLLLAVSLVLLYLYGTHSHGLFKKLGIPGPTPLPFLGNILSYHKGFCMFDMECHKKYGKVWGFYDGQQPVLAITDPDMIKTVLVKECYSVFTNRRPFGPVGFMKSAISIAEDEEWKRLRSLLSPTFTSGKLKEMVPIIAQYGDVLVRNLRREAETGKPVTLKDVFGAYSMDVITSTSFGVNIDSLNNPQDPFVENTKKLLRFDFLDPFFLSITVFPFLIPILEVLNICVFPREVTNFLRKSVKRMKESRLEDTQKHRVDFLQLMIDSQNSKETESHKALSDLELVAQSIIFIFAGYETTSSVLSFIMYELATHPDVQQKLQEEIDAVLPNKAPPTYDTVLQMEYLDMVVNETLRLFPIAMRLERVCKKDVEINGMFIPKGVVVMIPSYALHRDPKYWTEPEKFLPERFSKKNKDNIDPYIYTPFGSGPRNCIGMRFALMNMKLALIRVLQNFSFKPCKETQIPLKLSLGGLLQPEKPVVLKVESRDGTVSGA
Sequence of cytochrome P450 (CYP) 3A4 (P08684 whole entry): as above

`FC(F)(F)c1ccc(CNc2ccc(Cc3c[nH]c4ncc(Cl)cc34)cn2)cn1` [Pexidartinib]: in the data set “Solubility versus pH”, the solubility entry is “decreases as pH increases”. Further, the “decrease in AUC∞” value in “Esomeprazole” (setting [4]) is roughly 47%; in the data set “Rifampin” (setting [8]), roughly 63%. The “decrease in Cmax” value in “Esomeprazole” (setting [4]) is listed as “approximately 55%”; in the data set “Rifampin” (setting [8]), “approximately 33%”. The area under the curve AUC(0-inf) in the data set “Esomeprazole” (600 mg, pexidartinib alone) came out at 104000 ng·h/mL; in the data set “Esomeprazole” (pexidartinib + esomeprazole), 55400 ng·h/mL. Further, the Cmax is 6430 ng/mL in the data set “Esomeprazole” (600 mg, pexidartinib alone) and 2920 ng/mL in “Esomeprazole” (pexidartinib + esomeprazole). Besides, the “AUC∞, Geometric LS mean ratio (90% CI)” value is 53.1 (47.4–59.3) % in “Esomeprazole” (setting [5]), 173.0 (160.7–186.3) % in the data set “Itraconazole” (setting [7]), 37.0 (30.6–44.8) % in “Rifampin” (setting [9]) and 159.8 (143.4–178.0) % in “Probenecid” (setting [10]). Moreover, the “Cmax, Geometric LS mean ratio (90% CI)” value in “Esomeprazole” (setting [5]) was 45.4 (36.8–55.9) %; in the data set “Itraconazole” (setting [7]), 148.3 (127.8–172.0) %; in the data set “Rifampin” (setting [9]), 67.1 (53.1–84.8) %; in the data set “Probenecid” (setting [10]) it was 105.8 (92.4–121.0) %. The compound also gave a KI (inactivation) at CYP3A4 of 4.01 µM. For the same compound, the maximal inactivation rate constant (kinact) on CYP3A4 is 0.000377 s⁻¹. Further, in [1], the “enzyme responsible for metabolism” value is reported as “cytochrome P450 (CYP) 3A4 as the main enzyme”. Moreover, the “substrate for OAT1” value on OAT1 is given as “not a substrate for OAT1”. For the same compound, the “subjects who experienced a TEAE” value is “nine” in the data set “Itraconazole” (N = 16), “single” in “Rifampin” (grade 1 diarrhea) and “Eight” in “Probenecid” (N = 16). Besides, the “increase in AUC∞” value in “Itraconazole” (setting [6]) is reported as roughly 73%. Besides, the “increase in Cmax” value in the data set “Itraconazole” (setting [6]) is on record as “approximately 48%”. In addition, the “subjects with TEAE assessed as related to the study drug” value in “Itraconazole” (pexidartinib or itraconazole) is recorded as “seven”. The UGT1A4 substrate result at UGT1A4 is “substrate of the UGT1A4 enzyme”. Further, the “severity of treatment-emergent adverse events (TEAEs)” value in data set [2] (all four studies) is recorded as “grade 1 or 2”. Moreover, in data set [2] (human, plasma, oral), the Tmax fell in the range of 2 to 3 h. Besides, the “effect on Cmax” value in “Probenecid” (co-administered with probenecid vs alone) was “unchanged”. The “subjects with TEAE considered study drug related” value in “Probenecid” (in vivo) is “four”.

With `CCCc1nc(C(C)(C)O)c(C(=O)O)n1Cc1ccc(-c2ccccc2-c2nnn[nH]2)cc1` [olmesartan], the “increase in AUC” value in data set [3] is “approximately 50%”.
